Hits are enriched below; roughly 4.4% of the tested compounds scored in any of these assays.
TbMetRS inhib = Trypanosoma brucei MetRS inhibition | purified T. brucei MetRS, ATP depletion, Kinase-Glo luminescence | inhibition, % at 11.9 µM | AID 624268 | hit rate 0.4% among 360,000;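 active means inhibition above a per-plate cutoff of the control wells' mean inhibition plus 3 SD, cut at about 5.5% in these data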;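 further: 0% = DMSO wells median and 100% = median of wells with control inhibitor compound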
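Material: T. brucei methionyl-tRNA synthetase, purified; reagent: substrates ATP, L-methionine and bulk Escherichia coli tRNA; dosing: 11.9 µM single point; timing: 15 min plus 2 h at 25 °C; detection: luminescence of leftover ATP; evaluation: % inhibition; control set: DMSO-only wells as low control; replicates: singlicate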
MsrA inhibitor = inhibits bovine methionine sulfoxide reductase A. purified bovine MsrA, absorbance read-out. inhibition, % at 15.5 µM. hit rate 0.75% among 360,000; in the data active means inhibition above about 4.5%;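 further: 0% = vehicle wells with enzyme and 100% = reference inhibitor wells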
bovine MsrA act = bovine methionine sulfoxide reductase A activation; purified bovine MsrA, absorbance read-out; activation, % at 10.6 µM; hit rate 0.3% among 360,000; in the data active means activation above about 7.5%;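 further: 0% = vehicle and 100% = reference activator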
m5-HT2A agonist = agonists of mouse serotonin 5-HT2A receptor (HTR2A). P35363. CHO-K1 mHTR2A beta-arrestin complementation, luminescence; percent of 30 µM serotonin response. activation, % at 7.6 µM. hit rate 0.66% among 360,000. AID 624169;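 active means activation above a run cutoff, the mean activation of all tested compounds plus 3 SD, cut at about 14% in these data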;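 further: 0% = plate median of compound wells and 100% = 30 µM serotonin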
Target sequence (P35363 whole entry, looked up): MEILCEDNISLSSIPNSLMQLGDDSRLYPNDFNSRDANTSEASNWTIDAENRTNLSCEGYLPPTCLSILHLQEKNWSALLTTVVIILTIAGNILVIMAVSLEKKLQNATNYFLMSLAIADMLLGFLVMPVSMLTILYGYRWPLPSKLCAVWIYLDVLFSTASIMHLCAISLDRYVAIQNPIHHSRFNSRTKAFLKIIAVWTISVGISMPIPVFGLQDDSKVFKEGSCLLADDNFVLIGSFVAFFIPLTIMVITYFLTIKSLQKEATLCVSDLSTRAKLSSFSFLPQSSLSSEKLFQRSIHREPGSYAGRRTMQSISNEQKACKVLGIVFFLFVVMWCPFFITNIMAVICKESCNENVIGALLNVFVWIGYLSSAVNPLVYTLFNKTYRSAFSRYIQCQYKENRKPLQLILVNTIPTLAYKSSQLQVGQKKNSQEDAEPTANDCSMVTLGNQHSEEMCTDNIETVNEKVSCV
AI-2 QS modul = modulators of Vibrio harveyi AI-2 quorum sensing system; Vibrio harveyi JMH597 AI-2 luminescence/OD600 ratio, 9 h; active compounds read low; strain lacks LuxN and CqsS sensors; 0 = neutral-control median; activity change, % at 7.5 µM; hit rate 0.4% among 300,000; AID 2094; in the data active means activity change below about -75%, passing the limit was not always enough;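 further: luminescence divided by OD600 gain over 9 h not by final OD600 alone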
AHR activator = human AHR activation; activation, % at 5 µM; AHR-responsive luciferase reporter cells, luminescence; AID 2796; P35869; hit rate 2.5% among 320,000; in the data active means activation above about 47%;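 further: 0% = vehicle wells and 100% = reference agonist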
The depositor's hits bear a star; . = no result given.

SMILES	TbMetRS inhib	MsrA inhibitor	bovine MsrA act	m5-HT2A agonist	AI-2 QS modul	AHR activator
CCOc1ccc(CCNC(=O)COC(=O)CNS(=O)(=O)c2ccc(NC(C)=O)cc2)cc1OCC	-1	-1	-5	8	-2	2
CN1CCN(c2ccc(NC(=O)c3ccc(-c4ccccc4F)o3)cc2)CC1	0	2	-3	-2	.	64*
COc1ccc(CN2C[C@@]3(O)CC[C@@H](O)[C@@H](OC)[C@@H]3[C@@]2(C)[C@H](O)CC=C(C)C)cc1	.	0	.	.	.	.
COc1ccc(CN(C)C(=O)c2ccccc2Sc2ccccc2C#N)c(OC)c1	0	0	-1	0	11	18
CCOc1cc(C#N)ccc1OCC(=O)N1CCN(C(=O)c2cccs2)CC1	-1	0	0	0	.	-1
CCCc1ccc2oc(C(=O)N(Cc3nccn3C)C(C)C)c(C)c2c1	0	0	0	0	12	10
COc1ccc(N2C(=O)c3n[nH]c(C(C)C)c3C2c2ccc(F)cc2)cc1 (centres undefined)	.	-1	.	.	.	.
COc1cc(C(O)c2nc(-c3cccc(F)c3)cs2)ccc1F (centres undefined)	0	1	-9	0	.	.
COc1cccc(-n2cc3c(=O)n(C)c(=O)n(C)c3c2)c1	0	0	-3	0	1	59*
CCCC(=O)OCC(=O)Nc1cc([N+](=O)[O-])ccc1OC	-1	4.6*	-9	-1	14	-3
CN(c1cccnc1)c1ccc(NC(=O)Cc2c[nH]c3ccccc23)cc1-c1ccc(F)c(F)c1	.	0	.	.	.	.
Cc1ccc2c(C(=O)CN3CCN(C(=O)c4ccco4)CC3)c(C)[nH]c2c1	-1	-1	-5	-5	2	53*
Cc1ccccc1NC(=S)NCc1ccc2[nH]c3c(c2c1)CCCC3	0	0	-5	-4	24	36
COc1ccc(-c2nc(NC3=NCCCCC3)sc2C)cc1	-1	0	-7	-1	18	73*
NC(=O)COc1ccc(C(=O)NCC2(N3CCOCC3)CCCCC2)cc1	0	1	0	-7	.	-1
Cc1cc(C(=O)COC(=O)C2=COCCO2)c(C)n1-c1ccccc1	0	0	1	-1	.	-3
CCCc1ccc2oc(C(=O)NCCc3cnn(C)c3)c(C)c2c1	0	-1	-8	-5	21	49*
CCc1nc2ccc(C(=O)NCc3cccs3)cn2c1N(CC)CCN(C)C	0	0	-6	-5	.	.
COc1cc(CC(=O)OCC(=O)c2ccc[nH]2)cc(OC)c1OC	0	-1	0	5	.	6
CC1CCc2sc(C(=O)N/N=C/c3ccc([N+](=O)[O-])cc3)cc2C1 (centres undefined)	0	0	-2	-2	14	65*
COc1cccc(-c2nnc3n2N=C(c2cc(OC)ccc2OC)CS3)c1	0	0	-2	1	23	59*
Cc1ccc(C(=O)c2sc3nsc(C)c3c2N)cc1	-1	0	-4	-4	17	64*
O=C(Nc1cccc2ncccc12)c1ccc(Cl)cc1	-1	0	-4	-2	23	65*
COCc1cc(C)nc(OCC(=O)N/N=C/c2ccc(O)cc2)c1C#N	0	0	-2	2	19	7
COC(=O)[C@]12C[C@H](CC(=O)NCc3ccccc3)C(=O)N(Cc3ccccc3)C1=C[C@H](C(C)C)O[C@@H]2C1CC1	.	-1	.	.	.	.
SMILES	TbMetRS inhib	MsrA inhibitor	bovine MsrA act	m5-HT2A agonist	AI-2 QS modul	AHR activator
Cc1cccn2c(=O)c3cc(C(=O)NC4CCCC4)c(=N)n(CC4CCCO4)c3nc12 (centres undefined)	0	1	-2	-1	20	55*
CCc1ccc(NC(=O)c2cnc3scc(C)n3c2=O)cc1	-1	1	-2	1	32	63*
O=C(NC(=S)Nc1cccc2cccnc12)c1cccs1	0	0	-2	5	11	70*
O=C(Cc1ccc(NC(=O)C2CCCN(C(=O)c3ccccc3)C2)cc1)Nc1cccc(C(=O)N2CCCCC2)c1 (centres undefined)	.	-1	.	.	.	.
COc1ccccc1NC(=O)c1cc(OC)c(OC)cc1[N+](=O)[O-]	1	0	-3	0	19	8
O=C(N/N=C/c1ccccc1F)c1ccc(COc2ccccc2Cl)o1	-1	0	-11	10	11	22
O=C(NC(=S)NC1CCCCC1)c1ccccc1[N+](=O)[O-]	0	2	-3	0	1	1
CCCCCCN1CCN(C2CN(Cc3cn(Cc4ccc(C(F)(F)F)cc4)nn3)S(=O)(=O)C2)CC1 (centres undefined)	.	0	.	.	.	.
COc1ccc2c(c1)C(NC(=O)C(F)(F)F)CC21CCCCC1 (centres undefined)	.	0	.	.	.	.
CC(=O)NC(c1ccccc1)c1cc([N+](=O)[O-])c2cccnc2c1O (centres undefined)	0	2	-3	-3	-90*	4
Nc1ccc(O)c2ccccc12	.	.	.	.	29	57*
C=CCNC(=S)N/N=C/c1ccc(-c2ccc(Cl)cc2Cl)o1	0	0	3	-1	23	61*
Nc1n[nH]c(N)c1N=Nc1ccc2c(c1)OCO2	-1	4	-3	-2	15	48*
COc1ccc(OCc2nc(N)nc(Nc3ccccc3OC)n2)cc1	-1	0	-10	3	10	17
O=C(Nc1nncs1)c1ccc2c(c1)OCO2	0	-1	-3	-4	-3	65*
O=C(COC(=O)CNC(=O)c1ccccc1)NCCNC(=O)COC(=O)CNC(=O)c1ccccc1	0	0	-2	-4	.	-2
OCCCNc1nc(-c2ccccc2)nc2c1oc1ccccc12	0	-1	-4	5	11	50*
Cn1c(N)c(C(=O)CCc2ccccc2)c(=O)n(C)c1=O	.	0	.	.	.	.
CN(C)c1cccc(N=C2C=C(N3CCOCC3)CC(C)(C)C2)c1	0	3	-5	1	1	8
COc1cc(C(=O)CSc2nccn2C)cc(OC)c1OC	0	2	0	-2	26	47*
COc1ccc(C2NS(=O)(=O)OCC2C)cc1 (centres undefined)	0	.	-3	12	1	-1
CC(C)(C)C(=O)O/N=C(\N)c1ccc([N+](=O)[O-])s1	-1	2	-4	-2	-84*	-6
COc1ccc(NC(=O)COC(=O)c2c(C)noc2C)cc1Cl	0	-1	-3	-2	.	.
c1ccc(-c2csc(Nc3ccc4c(c3)OCCO4)n2)cc1	-1	1	-4	1	2	61*
O=C(OC1CCCC1)c1ccc(Cl)cc1Cl	0	-2	-11	3	.	.
